Assay outcomes as filed in PubChem BioAssay.
CHT allo act: CHT positive allosteric modulators, primary screen, cell-based, membrane potential dye, choline EC20; High affinity choline transporter 1 (Homo sapiens), Q9GZV3; CHT-expressing cells; active compounds read high; LV-AA mutant CHT in HEK293 cells; B-score at 10 µM; 310,000 compounds, 0.49% hits; AID 488977, 2010;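 active = initial fluorescence not abnormally high and integrated response B-score, plate-corrected, over 3 SD above library mean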
NR2E3 ag-1: NR2E3 agonists in two-hybrid cells, primary screen, cell-based, luminescence, CHO-S, Gal4-NCOR/VP16-NR2E3; Photoreceptor-specific nuclear receptor (Homo sapiens), Q9Y5X4; luciferase; inhibition of corepressor binding, % at 3.98 µM; 360,000 compounds, 0.35% hits;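 active = inhibition above the mean of all tested compounds plus 3 SD, cut at about 70% in these data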;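 also: 0% = DMSO with NR2E3 transfected cells and 100% = cells lacking NR2E3 construct; higher means lower luciferase signal from less NR2E3 corepressor binding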
NR2F2 inh: NR2F2 transcriptional activity inhibitors, primary screen, cell-based, luciferase reporter, HEK293T, luminescence; 370,000 compounds, 0.7% hits; HEK293T NGFI-A luciferase reporter; inhibition, % at 8.6 µM;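 active = inhibition above a per-plate cutoff, mean inhibition of test wells between control levels plus 3 SD, cut at about 38% in these data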;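 also: cells cotransfected with COUP-TFII expression vector driving the NGFI-A reporter; 0% = median of COUP-TF2 test wells and 100% = reporter-only cells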
Target sequence (P24468 whole entry, looked up): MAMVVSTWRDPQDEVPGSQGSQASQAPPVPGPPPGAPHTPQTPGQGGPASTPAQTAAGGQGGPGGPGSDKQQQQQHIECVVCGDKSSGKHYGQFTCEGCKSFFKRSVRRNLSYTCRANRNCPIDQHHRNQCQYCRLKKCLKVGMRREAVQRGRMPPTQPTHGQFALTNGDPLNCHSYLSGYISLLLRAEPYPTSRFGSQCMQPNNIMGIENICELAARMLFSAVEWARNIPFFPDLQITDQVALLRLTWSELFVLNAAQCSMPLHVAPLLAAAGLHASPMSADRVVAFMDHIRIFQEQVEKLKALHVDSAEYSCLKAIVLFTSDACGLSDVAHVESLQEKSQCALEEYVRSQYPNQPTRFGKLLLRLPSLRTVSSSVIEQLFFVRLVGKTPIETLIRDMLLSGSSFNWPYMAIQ
GalR3 antagonist: GalR3 antagonists in HEK293 cells, primary screen, cell-based, fluorescence readout. AID 651719, 2012. 360,000 compounds, 0.44% hits. HEK293 GalR3-CNG cAMP membrane potential fluorescence; galR3 body fused to GalR1 C-terminus. Galanin receptor type 3 (Homo sapiens), O60755. inhibition, % at 3 µM;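 active = inhibition above the screen-wide average plus 3 SD, cut at about 13% in these data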;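 also: forskolin and galanin both at EC90 stimulate the cells; cAMP rise reported by CNG channel membrane potential dye signal; 0% = forskolin plus galanin with DMSO and 100% = forskolin alone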
CHT block: inhibitors of human choline transporter CHT; AID 488975, 2010; 310,000 compounds, 0.86% hits; CHT-expressing cells, membrane potential dye, choline response; active compounds read low; B-score at 10 µM;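 active = B-score over 3 SD under the library average, and starting fluorescence ratio not unusually high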;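 also: choline stimulus applied at its EC90 after an EC20 pre-addition; B-score computed on integrated fluorescence ratio after choline addition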
NR2E3 ag-2: inhibitors of NR2E3-RetCOR corepressor binding, primary screen, NR2E3 agonist project, biochemical, TR-FRET, GST-NR2E3, biotin-RetCOR; inhibition of corepressor binding, % at 4.78 µM; Photoreceptor-specific nuclear receptor (Homo sapiens), Q9Y5X4; 1536-well; 320,000 compounds, 0.12% hits;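 active = percent inhibition above the cutoff of mean plus 3 SD of all tested compounds, set per screening campaign, cut at about 20% in these data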;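 also: 0% = DMSO wells and 100% = biotin wells as full block of FRET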
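Material – GST-tagged NR2E3 plus biotinylated RetCOR corepressor · Quantity – NR2E3 fusion 1.35 nM · Times – 5 h incubation at 4 °C · Medium – pH 7.5 Tris-based buffer · Technique – TR-FRET, Eu(K)-anti-GST donor, streptavidin-D2 acceptor, ex 340, em 617/671 nm · Benchmarks – high control biotin, low control 0.6% DMSO · Format – 1536-well plates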
CHT activ conf: CHT activators, confirmation, cell-based, membrane potential dye, duplicate; shares compounds with CHT allo act; CHT-expressing cells, membrane potential dye fluorescence (FDSS); % of choline EC20–EC90 response window; HEK293 expressing CHT LV-AA mutant; choline added at its EC20; activation, % at 10 µM; 2,500 compounds, 91% hits; AID 504833, 2011;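 active = primary screen active, with duplicate mean activation above negative control mean plus 3 SD, cut at about 11% in these data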
HEK293 MP dye: membrane potential response in parental HEK293 cells, counter-screen for CHT activator project, cell-based, membrane potential dye. membrane potential dye fluorescence (FDSS); measured after EC20 choline addition. shares compounds with CHT allo act. 2,500 compounds, 62% hits. ratio readout change at 10 µM, hits read low;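 active = duplicate-averaged ratio beyond 3 SD from buffer wells, up or down, though filed actives are nearly all decreases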
* = called active by the depositor; i = inactive; · = not tested or not shown. Only some compounds are listed: those with a hit (about 2.3% of all), similar ones and a draw of the others.

SMILES	CHT allo act	NR2E3 ag-1	NR2F2 inh	GalR3 antagonist	CHT block	NR2E3 ag-2	CHT activ conf	HEK293 MP dye
COc1ccc(-c2nc(CSCC(=O)NCC3CCCO3)c(C)o2)cc1OC (stereo not given)	i	-14	-12	-4	i	0	·	·
COC(=O)[C@H](Cc1ccccc1)NC(=O)[C@H]1C[C@@]2(N3CCCC3)c3ccccc3N(C(=O)OC(C)(C)C)[C@H]2N1C(=O)OC(C)(C)C	·	·	-5	·	·	·	·	·
O=C(Cc1cccs1)NNC(=S)NCc1ccc(Cl)cc1	i	-23	-6	1	i	-2	·	·
COC(=O)[C@]1(C#N)CC(=O)N(c2ccccc2)[C@@H]1c1ccccc1	·	·	6	·	·	·	·	·
COc1ccc(C(C(=O)N(C)C2CCCC2)N(Cc2ccc(F)cc2)C(=O)c2csc3ccc(Cl)cc23)cc1OC (stereo not given)	·	·	9	·	·	·	·	·
CN1CC[n+]2cnc3ccccc3c21	12*	-6	-8	-5	i	4	79*	-72*
CN(C)CC(=O)N[C@H]1C[C@@H]2O[C@H](CO)CC[C@@H]2O[C@@H]1CCc1ccc(-c2ccc(F)cc2)cc1	·	·	-13	·	·	·	·	·
Cc1cc(NCc2ccco2)nc2cc(O)ccc12	8.6*	4	8	-2	i	4	29*	-42*
CN(C)CCN(Cc1cc2cc3c(cc2nc1Cl)OCO3)C(=O)c1ccco1	6.8*	-23	-3	-8	i	5	55*	-56*
COc1ccc(-c2noc(CSc3nc4ccccc4c(=O)n3-c3ccccc3)n2)cc1OC	i	-9	2	-4	i	1	14*	i
Cc1ccccc1CN1CCCCC(NC(=O)C2CCC2)C1=O (stereo not given)	·	·	-5	·	·	·	·	·
O=C(Cn1c(-c2ccccc2)c[n+]2ccsc12)c1ccc([N+](=O)[O-])cc1	8.6*	-70	-12	-2	i	4	66*	-61*
CC1(C)CC(C(CCN(Cc2ccccc2)C(=O)c2ccco2)c2ccc(F)cc2)CCO1 (stereo not given)	9.7*	-31	20	-4	i	2	56*	i
COc1ccc(-c2cn(CCO)c(CCN)n2)cc1	i	0	-9	4	i	0	·	·
CN(CCO)c1cccc2c1S(=O)(=O)N(Cc1cn(Cc3ccc(Cl)cc3)nn1)Cc1ccccc1O2	·	·	6	·	·	·	·	·
CCOC(=O)c1cn(CC)c2ccc(Br)cc2c1=O	i	-30	-7	-5	i	1	44*	-36*
CC[n+]1c(/C=C/N(C)c2ccccc2)oc2ccc(F)cc21	i	6	14	-9	i	1	30*	-39*
CCN(CC)c1ccc(-c2nc3cnccc3n2C)cc1	10*	-80	-55	-4	i	1	33*	-49*
C[C@H](NC(=O)OCc1ccccc1)P(=O)(O)O	·	·	20	·	·	·	·	·
COc1ccc(CN2C(=O)C(C)Nc3ncnc(N4CCc5ccccc5C4)c32)cc1 (stereo not given)	·	-32	2	-5	·	·	·	·
Cc1nc2ccccc2c2c1CC(C)S2 (stereo not given)	i	-35	-6	4	i	-1	42*	-53*
COC(=O)c1cc2c(ccn2-c2ccc(F)cc2)n1CC(C)C	i	-26	22	-5	i	0	24*	i
Clc1ccc(-c2c[n+]3c(n2-c2ccccc2)SCC3)cc1	i	-10	9	-6	i	0	43*	-28*
COc1cccc(N2CCN(C(=O)c3ccc(CS(=O)c4ccc(C)cc4)o3)CC2)c1 (stereo not given)	8.1*	15	-33	3	i	2	21*	i
COc1ccc(C(=O)N/N=C/c2ccccn2)cc1OC	10*	-9	14	2	i	3	54*	-66*
SMILES	CHT allo act	NR2E3 ag-1	NR2F2 inh	GalR3 antagonist	CHT block	NR2E3 ag-2	CHT activ conf	HEK293 MP dye
CCCCCCNC(=O)C1CSCCS(=O)(=O)N1Cc1ccc(OC)cc1 (stereo not given)	·	·	-9	·	·	·	·	·
N#Cc1cc(Sc2ccccn2)c([N+](=O)[O-])cc1C#N	i	-6	19	1	i	-1	46*	-41*
COC(=O)c1sc(NC(=O)C(C)c2ccccc2)nc1C (stereo not given)	6.7*	11	-12	-4	i	-3	30*	i
Cc1cc(N2CCN(C(=O)Nc3ccc(F)cc3F)CC2)c2ccccc2n1	6.6*	2	·	·	i	0	53*	-71*
CCN1CCN(Cc2cc(=O)oc3cc(C)cc(C)c23)CC1	7.1*	-17	-2	-7	i	0	40*	-42*
O=C(Nc1ccc(OC(F)(F)F)cc1)Nc1c(-c2ccc(F)cc2)nc2ncccn12	·	·	-2	·	·	·	·	·
CC(=O)Nc1ccc(NC(=O)c2ccc(C3SCC(=O)N3CCc3ccccc3)cc2)cc1 (stereo not given)	i	0	21	-1	i	0	·	·
O=C(Cn1nnc(-c2ccccc2F)n1)Nc1ccc(Cl)cc1	·	·	9	·	·	·	·	·
N#Cc1c(NC(=O)c2ccccc2)sc2c1CCCCC2	i	-98	-49	0	i	2	·	·
Cc1cc(N2CCN(c3nc(-c4ccccc4)cs3)CC2)c2ccccc2n1	i	-15	-4	0	i	4	·	·
CCCC(=O)N1c2ccccc2C(=C2SC(C(=O)OC)=C(C(=O)OC)S2)C(=S)C1(C)C	i	-13	5	-1	i	0	20*	i
O=C(CSc1nnc(-c2ccc(Cl)cc2)n1-c1ccccc1)NN=Cc1c[nH]c2ccccc12	·	·	-2	·	·	·	·	·
